Data on three compounds can be found in ChEMBL document CHEMBL4350999, “Enhanced tumor retention of NTSR1-targeted agents by employing a hydrophilic cysteine cathepsin inhibitor” (Eur J Med Chem, 2019).

As a reminder, the Kp is tissue or fluid exposure divided by exposure in the circulation.

Activity calls are given as the source filed them. The calls are words filed in the database; no cut-off is given here.

Data set [1] is described as follows: Drug internalization in human HT-29 cells assessed as efflux fraction measured at 2 hrs using 177Lu labelled compound by gamma counter method. Format: ADME, cell-based. As to conditions: ht-29, 2 h. A digest of the protocol: (§1)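 HT-29 cells (~1 × 10^6) loaded 2 h at 37 °C with 177Lu conjugate (100,000 cpm), washed, then given fresh medium. Medium collected and replaced at 1, 2, 4, 8, 24 h and gamma-counted; cells lysed in 10% SDS at 24 h. Efflux expressed as % of total internalized activity (effluxed + cell-retained); n = 3.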

A further data set has as its target Cathepsin B (Homo sapiens, UniProt P07858). Put plainly: Binding affinity to human liver cathepsin B assessed as protein-conjugate adduct formation incubated for 30 mins using 177Lu labelled compound by SDS-PAGE analysis. A digest of the protocol:
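Purified human liver CatB or CatL (3 nM) in 50 mM sodium acetate/1 mM EDTA pH 5.0 incubated 30 min with 177Lu conjugate (500,000 cpm) in Tris/MgCl2/DTT buffer pH 5.5, alone or with E-64 (10 μM) or N1 (20 μM). Mixtures heated 85 °C 2 min, run on 16% tris-glycine gel at 110 V for 90 min, and read by phosphor autoradiography.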

The target of a further data set is Procathepsin L (Homo sapiens, UniProt P07711). Put plainly: Binding affinity to cathepsin L in human HT-29 cells assessed as intracellular adduct formation at 0.74 MBq incubated for 4 hrs using 177Lu labelled compound by SDS-PAGE analysis. It is filed as cell-based. The arrangement: dose or concentration left out as unconfirmed. A digest of the protocol:
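HT-29 cells (1 × 10^6/well) incubated 4 h at 37 °C with 177Lu conjugate (20 μCi, 0.74 MBq) in 1 mL medium, with or without E-64 (10 μM) or NTSR1 peptide N1 (20 μM). Cells washed and refed; at set times cells pooled, RIPA-lysed with protease inhibitor. Lysates heated 85 °C 2 min, run on 16% tris-glycine SDS-PAGE, and phosphor autoradiography taken after 72 h exposure.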

A short description of data set [2]: Drug retention in liver of mouse xenografted with human HT-29 cells assessed as tissue-conjugate adduct formation at 29.6 MBq measured after 72 hrs using 177Lu labelled compound by SDS-PAGE analysis. Format: ADME, tissue-based. As to conditions: in vivo. A digest of the protocol:
(§2)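 HT-29 xenograft mice given 800 μCi (29.6 MBq) 177Lu conjugate i.v. and killed at 72 h. Tumor, liver and kidney homogenized in RIPA with protease inhibitor and supernatants run on SDS-PAGE autoradiography. Other supernatant aliquots filtered through 10 kDa MWCO devices to give the % macromolecule-associated radioactivity; n = 3.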

A short description of data set [3]: Drug uptake in human HT-29 cells measured after 240 mins using 177Lu labelled compound by gamma counter method relative to control. Format: ADME, cell-based. The conditions noted are these: ht-29, 4 h. A digest of the protocol: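 HT-29 cells (~1 × 10^6 in 1 mL medium) were incubated with 177Lu-conjugate (100,000 cpm) at 37 °C and sampled at 15–240 min. After medium washes, surface-bound activity was stripped with pH 2.8 glycine-HCl/NaCl buffer, and the internalized fraction was taken from the 1% SDS lysate. Fractions were gamma-counted as % of total added activity; mean ± SD, n = 3.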

Data set [4] in a line: Drug retention in kidney of mouse xenografted with human HT-29 cells assessed as tissue-conjugate adduct formation at 29.6 MBq measured after 72 hrs using 177Lu labelled compound by SDS-PAGE analysis. Format: ADME, tissue-based. The conditions noted are these: in vivo. A digest of the protocol: as §2
(In general: A xenograft is tissue or cells of one species grown in another, often human tumour cells in immunodeficient mice.)

Data set [5] concerns the target Neurotensin receptor type 1 (Homo sapiens, UniProt P30989). Put plainly: Substrate activity at neurotensin receptor in human HT-29 cells assessed as reduction in drug uptake in presence of NTRS1 peptide N1 using Eu labelled compound measured at 2 hrs by lysotracker green staining based confocal microscopic analysis. Format: cell-based. The arrangement: scale not given: the % may be the effect or the level left. A digest of the protocol:
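HT-29 cells (1.25 × 10^5/well) were given natEu-labeled conjugate (5 μM) with or without NTSR1 peptide N1 (20 μM) for 2 h at 37 °C. LysoTracker Green (100 nM) was added for 1 h. Cells were PBS washed, formaldehyde fixed and imaged by confocal microscopy (ex 405 and 488 nm). Mean pixel intensity was normalized to cell count.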

Data set [6] in a line: Ratio of drug uptake in SCID mouse xenograted with human HT-29 cells assessed as tumour retention to drug uptake in muscle of SCID mouse xenografted with human HT-29 cells measured after 4 hrs using 177Lu labelled compound. Format: ADME, tissue-based, Tumor/Muscle. A digest of the protocol: (§3)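 Female SCID mice (5 weeks old) received s.c. flank HT-29 cells (5 × 10^6 in Matrigel). At ~80 mm3, two weeks later, mice were randomized and given 10 μCi (0.37 MBq) of purified 177Lu conjugate i.v. by tail vein. Mice were killed at 4, 24 or 72 h. Tissues were weighed and gamma counted as %ID/g, mean ± SD, n = 5. Tumor-to-tissue ratios were calculated.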

Data set [7] in a line: Ratio of drug uptake in SCID mouse xenograted with human HT-29 cells assessed as tumour retention to drug uptake in kidney of SCID mouse xenografted with human HT-29 cells measured after 72 hrs using 177Lu labelled compound. It is filed as ADME, tissue-based, Tumor/Kidney. A digest of the protocol: as §3
Data set [8] can be described thus: Ratio of drug uptake in SCID mouse xenograted with human HT-29 cells assessed as tumour retention to drug uptake in muscle of SCID mouse xenografted with human HT-29 cells measured after 24 hrs using 177Lu labelled compound. Format: ADME, tissue-based, Tumor/Muscle. A digest of the protocol:
as §3

Data set [9] can be described thus: Ratio of drug uptake in SCID mouse xenograted with human HT-29 cells assessed as tumour retention to drug uptake in lung of SCID mouse xenografted with human HT-29 cells measured after 72 hrs using 177Lu labelled compound. It is filed as ADME, tissue-based, Tumor/Lung. A digest of the protocol: as §3
Data set [10] is described as follows: Ratio of drug uptake in SCID mouse xenograted with human HT-29 cells assessed as tumour retention to drug uptake in large intestine of SCID mouse xenografted with human HT-29 cells measured after 24 hrs using 177Lu labelled compound. Format: ADME, tissue-based, Tumor/Large intestine. A digest of the protocol: as §3
Data set [11] is described as follows: Ratio of drug uptake in SCID mouse xenograted with human HT-29 cells assessed as tumour retention to drug uptake in blood of SCID mouse xenografted with human HT-29 cells measured after 24 hrs using 177Lu labelled compound. Format: ADME, tissue-based, Tumor/Blood. A digest of the protocol:
as §3

Data set [12] is described as follows: Ratio of drug uptake in SCID mouse xenograted with human HT-29 cells assessed as tumour retention to drug uptake in lung of SCID mouse xenografted with human HT-29 cells measured after 24 hrs using 177Lu labelled compound. Format: ADME, tissue-based, Tumor/Lung. A digest of the protocol:
as §3

The nature of data set [13]: Ratio of drug uptake in SCID mouse xenograted with human HT-29 cells assessed as tumour retention to drug uptake in spleen of SCID mouse xenografted with human HT-29 cells measured after 24 hrs using 177Lu labelled compound. It is filed as ADME, tissue-based, Tumor/Spleen. A digest of the protocol:
as §3

A short description of data set [14]: Ratio of drug uptake in SCID mouse xenograted with human HT-29 cells assessed as tumour retention to drug uptake in blood of SCID mouse xenografted with human HT-29 cells measured after 4 hrs using 177Lu labelled compound. It is filed as ADME, tissue-based, Tumor/Blood. A digest of the protocol:
as §3

The nature of data set [15]: Drug internalization in human HT-29 cells assessed as efflux percentage measured at 24 hrs using 177Lu labelled compound by gamma counter method relative to control. Format: ADME, cell-based. As to conditions: ht-29, 24 h. A digest of the protocol: as §1
Data set [16] can be described thus: Ratio of drug uptake in SCID mouse xenograted with human HT-29 cells assessed as tumour retention to drug uptake in liver of SCID mouse xenografted with human HT-29 cells measured after 4 hrs using 177Lu labelled compound. Format: ADME, tissue-based, Tumor/Liver. A digest of the protocol: as §3
Data set [17] is described as follows: Ratio of drug uptake in SCID mouse xenograted with human HT-29 cells assessed as tumour retention to drug uptake in spleen of SCID mouse xenografted with human HT-29 cells measured after 72 hrs using 177Lu labelled compound. Format: ADME, tissue-based, Tumor/Spleen. A digest of the protocol:
as §3

Data set [18] in a line: Ratio of drug uptake in SCID mouse xenograted with human HT-29 cells assessed as tumour retention to drug uptake in kidney of SCID mouse xenografted with human HT-29 cells measured after 24 hrs using 177Lu labelled compound. Format: ADME, tissue-based, Tumor/Kidney. A digest of the protocol:
as §3

Neurotensin receptor type 1, sequence (P30989 whole entry): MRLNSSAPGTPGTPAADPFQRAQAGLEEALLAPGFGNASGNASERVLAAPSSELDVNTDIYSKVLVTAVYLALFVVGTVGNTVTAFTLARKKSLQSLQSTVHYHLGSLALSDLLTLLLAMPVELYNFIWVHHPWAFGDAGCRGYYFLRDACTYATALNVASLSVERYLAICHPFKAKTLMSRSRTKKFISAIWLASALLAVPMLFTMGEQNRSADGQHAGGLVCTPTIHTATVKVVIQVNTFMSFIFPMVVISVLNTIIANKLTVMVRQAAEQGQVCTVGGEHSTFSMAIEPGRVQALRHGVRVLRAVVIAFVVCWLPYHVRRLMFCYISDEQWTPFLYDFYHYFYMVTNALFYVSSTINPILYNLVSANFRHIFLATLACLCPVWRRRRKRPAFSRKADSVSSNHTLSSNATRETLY
Procathepsin L, sequence (P07711 114-333 limits assumed): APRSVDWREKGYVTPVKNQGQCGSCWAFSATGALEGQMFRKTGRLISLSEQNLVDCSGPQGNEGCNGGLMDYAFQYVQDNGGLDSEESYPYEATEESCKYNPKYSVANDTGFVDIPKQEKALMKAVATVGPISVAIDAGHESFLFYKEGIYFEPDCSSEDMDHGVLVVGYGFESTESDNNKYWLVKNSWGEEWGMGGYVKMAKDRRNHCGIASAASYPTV

In the case of `Cc1cc(O)cc(C)c1C[C@H](NC(=O)[C@@H]1CCCN1C(=O)[C@H](CCCNC(=N)N)NC(=O)[C@H](CCCNC(=N)N)N(C)C(=O)[C@@H]1CCCN1C(=O)[C@H](CCCCN)NC(=O)[C@@H](CO)NC(=O)[C@@H](CO)NC(=O)[C@@H](CO)NC(=O)[C@H](Cc1cn(CCNC(=O)[C@H](CCCNC(=N)N)NC(=O)[C@H](CC(C)C)NC(=O)CCC(=O)O)nn1)NC(=O)CN1CCN(CC(=O)O)CCN(CC(=O)O)CCN(CC(=O)O)CC1)C(=O)N[C@H](C(=O)N[C@@H](CC(C)C)C(=O)O)C(C)(C)C`, the Drug uptake was 32.3% in data set [1], “Not Active” in data set [2], 6% in data set [3] and “Not Active” in data set [4]. In addition, the outcome at Cathepsin B and at Procathepsin L was inactive. For the same compound, the Activity in data set [5] turned out to be 65%.

As for `Cc1cc(C)c(C(=O)OCC(=O)[C@H](CCCCNC(=O)CNC(=O)[C@@H](CO)NC(=O)[C@@H](CO)NC(=O)[C@@H](CO)NC(=O)Cn2cc(C[C@H](NC(=O)CN3CCN(CC(=O)O)CCN(CC(=O)O)CCN(CC(=O)O)CC3)C(=O)N[C@H](CO)C(=O)N[C@H](CO)C(=O)N[C@H](CO)C(=O)N[C@@H](CCCCN)C(=O)N3CCC[C@H]3C(=O)N(C)[C@@H](CCCNC(=N)N)C(=O)N[C@@H](CCCNC(=N)N)C(=O)N3CCC[C@H]3C(=O)N[C@@H](Cc3c(C)cc(O)cc3C)C(=O)N[C@H](C(=O)N[C@@H](CC(C)C)C(=O)O)C(C)(C)C)nn2)NC(=O)[C@H](Cc2ccccc2)NC(=O)OCc2ccccc2)c(C)c1`, the Ratio in [6] is 15; in [7], 0.09; in data set [8], 30; in [9] it was 2.6; in [10], 5; in data set [12] it was 2.2. Moreover, the Ratio in data set [13] is recorded as 0.7; in data set [16] it was 0.2; in data set [17], 0.28; in data set [18], 0.15. In data set [11], the concentration ratio (Kp) at 24 h is 69. The Kp at 4 h in data set [14] was found to be 6.5. Further, in data set [15], the Drug uptake amounted to 39%.

On to `Cc1cc(O)cc(C)c1C[C@H](NC(=O)[C@@H]1CCCN1C(=O)[C@H](CCCNC(=N)N)NC(=O)[C@H](CCCNC(=N)N)N(C)C(=O)[C@@H]1CCCN1C(=O)[C@H](CCCCN)NC(=O)[C@@H](CO)NC(=O)[C@@H](CO)NC(=O)[C@@H](CO)NC(=O)[C@H](Cc1cn(CCNC(=O)[C@H](CCCNC(=N)N)NC(=O)[C@H](CC(C)C)NC(=O)C2OC2C(=O)O)nn1)NC(=O)CN1CCN(CC(=O)O)CCN(CC(=O)O)CCN(CC(=O)O)CC1)C(=O)N[C@H](C(=O)N[C@@H](CC(C)C)C(=O)O)C(C)(C)C` (stereo not given in full), for which the Ratio in data set [6] came to 94; in data set [7], 0.09; in [8] it was 137; in data set [9], 10; in [10] it was 6; in data set [12], 15. In addition, the Ratio worked out at 4 in data set [13], 8.4 in data set [16], 2.4 in [17] and 0.08 in data set [18]. In data set [11], the Kp at 24 h amounted to 422. Moreover, the Drug uptake in data set [1] is 27.3%; in data set [2], “Active”; in [3], 6%; in [15], 50%; in data set [4] it was “Active”. Moreover, the result at Cathepsin B and at Procathepsin L was Active. For the same compound, in [14], the concentration ratio (Kp) at 4 h was 337. Also, the Activity in data set [5] is 63.7%.
